This note sets out measurements from ChEMBL document CHEMBL1134529, “4-Hydroxy-5,6-dihydropyrones as inhibitors of HIV protease: the effect of heterocyclic substituents at C-6 on antiviral potency and pharmacokinetic parameters” (J Med Chem, 2001).

Where “and” joins values, the source holds several entries; their conditions need not be identical. Equal entries are not always repeated.

Data set [1] in a line: Bioavailability. Type of data set: ADME, organism-based. Particulars: eutheria, in vivo. In outline:
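Dogs dosed at 10 mg/kg. Vehicle was either the sodium salt in normal saline or the free acid in 0.1 NaOH buffered to pH 10, depending on compound.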

The nature of data set [2]: Compound was evaluated for pharmacokinetic parameter, Cmax in rat at 25 mg/kg po. Type of data set: ADME, organism-based. Details: dose 25 mg/kg, route oral. The settings on record: in vivo.
Data set [3] can be described thus: compound was evaluated for pharmacokinetic parameter, Tmax. The settings on record: in vivo. Type of data set: ADME, organism-based. An outline of the steps:
(§1)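 Species-dependent dosing. Mice: 25 mg/kg po in 20% 0.1 N NaOH/80% 0.5% methylcellulose; values from a pool of five mice; plasma levels by HPLC. Rats: 10 mg/kg po by capsule or pH 7.4-buffered solution; average of two animals. Dogs: 10 mg/kg in saline (sodium salt) or pH 10-buffered 0.1 NaOH (free acid).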

Data set [4] is described as follows: Toxicity measured in CEM cells in the absence of virus. Particulars: human, CEM cells (CCRF-CEM); read-out: TC50 (the source's name). It counts as cell-based.
In data set [5] the test system is Human immunodeficiency virus 1. The data set is described as follows: Antiviral activity in HIV infected CEM cells as effective concentration at which 50% of the cells are protected from cytopathic effect. Type of data set: functional, organism-based. The settings on record: Human immunodeficiency virus 1, CCRF-CEM. In outline: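 HIV-IIIB-infected human lymphocyte-derived CEM cells. EC50 is the drug concentration at which 50% of cells are protected from HIV cytopathic effects. Testing was done at Southern Research Institute.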
Background: Cytopathic effects are the visible damage that an infection or toxin causes in cultured cells.

Data set [6] concerns the target Human immunodeficiency virus type 1 protease (Human immunodeficiency virus 1, UniProt Q72874). The data set is described as follows: HIV-1 protease inhibition. In outline: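 Affinity-purified HIV-1 protease (1.5 nM final) with 40 µM peptide substrate His-Lys-Ala-Arg-Val-Leu-(p-NO2-Phe)-Glu-Ala-Nle-Ser-NH2 and 1.0% DMSO. Buffer: 80 mM MES, 160 mM NaCl, 1.0 mM DTT, 1.0 mM EDTA, 0.1% PEG 8000, pH 6.2. Incubated 60 min at 37 °C, then quenched with TFA (2% final). Products separated by reverse-phase HPLC and read at 220 nm. Percent control derived from % conversion with vs without inhibitor; IC50 then determined.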

Data set [7] can be described thus: compound was evaluated for pharmacokinetic parameter, half life period (T1/2). It counts as ADME, organism-based. The settings on record: in vivo. In outline:
as §1

As for `Cc1cc(SC2=C(O)O[C@](CCc3ccsc3)(C(C)C)CC2=O)c(C(C)(C)C)cc1CO`, in data set [1], the bioavailability (as a rule, dose-corrected exposure relative to a reference, in per cent) worked out at 88%. Besides, the Cmax – broadly, the maximum level reached in the sampled fluid or tissue – in data set [2] was determined as 14.7 µM. In addition, in data set [3], the Tmax (in general, the time at which the peak concentration occurs) came out at 0.5 h. Besides, the CC50 in data set [4] came to 91000 nM. For the same compound, the half-maximal effective concentration (EC50) (usually the concentration at which the effect is half-maximal) in data set [5] was 120 nM. Further, the midpoint of inhibition in data set [6], the IC50, lay at 0.13 nM. For the same compound, the T1/2 in data set [7] was 11.5 h and 5.4 h.
